Here are results for four compounds from ChEMBL document CHEMBL1125500 (J Med Chem, 1992).

Structures are written as SMILES.

Assay [1] has as its target Cholesterol side-chain cleavage enzyme, mitochondrial (Bos taurus) (UniProt P00189). In words: Inhibition of cholesterol side chain cleavage cytochrome P450.
Assay [2] is described as follows: Inhibition of cytochrome P450 progesterone 16-alpha hydroxylase. The assay is classed as ADME, Rattus norvegicus.
Assay [3] can be described thus: Inhibition of lauric acid hydroxylase cytochrome P450 4A. More on the design: species or system Rattus norvegicus. The method in brief:
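Microsomal protein (0.05 mg/mL) with [14C]lauric acid (10 nmol, 6 mCi/mmol), potassium phosphate pH 7.4, MgCl2, EDTA, glucose 6-phosphate, glucose-6-phosphate dehydrogenase (2 units) and NADPH, in 1 mL. Ran 10 min at 37 °C and was stopped with CH2Cl2. Products were resolved by reverse-phase HPLC on a MeCN gradient with radioflow detection.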

In assay [4] the target is T1, Lanosterol 14-alpha demethylase (Rattus norvegicus, UniProt Q64654).
T1 sequence (Q64654 whole entry): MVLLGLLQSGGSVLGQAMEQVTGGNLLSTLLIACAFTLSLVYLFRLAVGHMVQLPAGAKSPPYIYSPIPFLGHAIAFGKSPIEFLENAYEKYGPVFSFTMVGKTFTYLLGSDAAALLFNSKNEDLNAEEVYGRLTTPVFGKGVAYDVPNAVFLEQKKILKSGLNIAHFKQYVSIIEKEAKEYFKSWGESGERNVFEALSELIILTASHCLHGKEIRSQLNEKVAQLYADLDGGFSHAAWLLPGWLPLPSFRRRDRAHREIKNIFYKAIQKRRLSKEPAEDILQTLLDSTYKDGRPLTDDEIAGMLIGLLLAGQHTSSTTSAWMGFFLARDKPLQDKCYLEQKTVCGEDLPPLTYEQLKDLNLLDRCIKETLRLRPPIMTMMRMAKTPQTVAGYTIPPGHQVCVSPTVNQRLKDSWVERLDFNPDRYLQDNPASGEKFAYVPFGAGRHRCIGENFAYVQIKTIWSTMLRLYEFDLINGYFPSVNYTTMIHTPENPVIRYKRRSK
The assay is described as follows: Inhibition of lanosterol 14 alpha-demethylase cytochrome P450 51A. The method in brief: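 Liver microsomes from cholestyramine-treated male rats. Buffer was potassium phosphate pH 7.0 with DTT, EDTA, MgCl2, 0.005% Tween-20, 20% glycerol, 5 mM glucose 6-phosphate and G6P dehydrogenase. […] Reaction was started with NADPH, run 30 min at 37 °C and stopped with TCA. Tritiated water-soluble products were separated on Bond-Elut and counted by scintillation in duplicate.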

For another assay, the target named is Cytochrome P450 2A2 (Rattus norvegicus, UniProt P15149). The assay is described as follows: Inhibition of cytochrome P450 progesterone 15-alpha hydroxylase. Type of assay: ADME.
Sequence of Cytochrome P450 2A2 (P15149 whole entry): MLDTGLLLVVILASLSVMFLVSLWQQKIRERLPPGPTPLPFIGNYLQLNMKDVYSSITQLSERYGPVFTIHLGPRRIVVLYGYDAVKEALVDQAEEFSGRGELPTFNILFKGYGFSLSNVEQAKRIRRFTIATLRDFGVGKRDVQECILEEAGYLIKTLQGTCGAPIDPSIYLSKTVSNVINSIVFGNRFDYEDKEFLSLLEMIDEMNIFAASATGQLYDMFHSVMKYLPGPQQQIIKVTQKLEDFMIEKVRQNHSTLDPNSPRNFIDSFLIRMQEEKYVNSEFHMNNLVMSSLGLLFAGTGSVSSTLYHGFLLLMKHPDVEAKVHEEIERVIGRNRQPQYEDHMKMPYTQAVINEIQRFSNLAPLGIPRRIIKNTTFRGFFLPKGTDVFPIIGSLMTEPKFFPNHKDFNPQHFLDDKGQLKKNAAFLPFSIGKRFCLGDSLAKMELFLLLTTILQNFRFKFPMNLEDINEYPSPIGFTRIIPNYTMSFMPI
Assay [5] is described as follows: Inhibition of Steroid 17-alpha-hydroxylase/17,20 lyase cytochrome P450 17A1. More on the design: species or system Sus scrofa.

Usually IC50 stands for the point on the concentration scale where inhibition reaches its midpoint. Low values mean higher potency, high ones lower potency.

Sequence of Cholesterol side-chain cleavage enzyme, mitochondrial (Bos taurus) (P00189 whole entry, looked up): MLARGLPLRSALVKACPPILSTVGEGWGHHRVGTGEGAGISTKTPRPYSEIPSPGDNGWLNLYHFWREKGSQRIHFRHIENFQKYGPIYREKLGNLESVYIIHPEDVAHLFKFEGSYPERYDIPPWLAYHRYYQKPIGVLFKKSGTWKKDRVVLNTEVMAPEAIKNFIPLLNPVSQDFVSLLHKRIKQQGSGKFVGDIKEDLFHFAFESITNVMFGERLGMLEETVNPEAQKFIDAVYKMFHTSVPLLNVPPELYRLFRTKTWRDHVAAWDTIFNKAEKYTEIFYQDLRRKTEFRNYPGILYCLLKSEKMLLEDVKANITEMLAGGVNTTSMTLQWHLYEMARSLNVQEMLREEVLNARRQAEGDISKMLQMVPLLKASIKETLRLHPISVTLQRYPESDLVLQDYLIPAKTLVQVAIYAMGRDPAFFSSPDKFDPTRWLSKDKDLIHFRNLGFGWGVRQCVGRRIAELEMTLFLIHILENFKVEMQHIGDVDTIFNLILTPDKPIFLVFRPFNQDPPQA

Take `CC(=O)N1CCN(c2ccc(OC[C@H]3CO[C@@](Cn4ccnc4)(c4ccc(Cl)cc4Cl)O3)cc2)CC1`: the half-inhibitory concentration (IC50) was 2.95 µM in assay [1]; 37.9 µM in assay [2]; > 100 µM in assay [3]; 1600 nM in assay [4]; 1080 nM against Cytochrome P450 2A2; 589 nM in assay [5].
`CC(=O)N1CCN(c2ccc(OC[C@@H]3CO[C@](Cn4ccnc4)(c4ccc(Cl)cc4Cl)O3)cc2)CC1`: the IC50 was 3.92 µM in assay [1]; 32.3 µM in assay [2]; > 100 µM in assay [3]; 1370 nM in assay [4]; 728 nM on Cytochrome P450 2A2.
Take `CC(=O)N1CCN(c2ccc(OCC3COC(Cn4ccnc4)(c4ccc(Cl)cc4Cl)O3)cc2)CC1` (stereo in doubt; 2) [KETOCONAZOLE]: the IC50 in assay [1] worked out at 1.24 µM; in assay [2], 83.9 µM; in assay [4], 47 nM; against Cytochrome P450 2A2, 543 nM; in assay [5], 50 nM.
Consider `CC(=O)N1CCN(c2ccc(OCC3COC(Cn4ccnc4)(c4ccc(Cl)cc4Cl)O3)cc2)CC1` (stereo in doubt; 4) [KETOCONAZOLE], for which the IC50 is 5.4 µM in assay [1]; 69.3 µM in assay [2]; > 100 µM in assay [3]; 119 nM in assay [4]; 369 nM at Cytochrome P450 2A2; 2380 nM in assay [5].
